# Laboratory results reported in article PMC7814465 (Cell reports, 2020).
# How the values were obtained:
# Imp7 = test: Pull-down from HeLa cytosol, Imp7; assay type: binding; details: biotinylated peptide, western blot
# In short: (§1)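 Biotin-DPR bait (5 μg per 10 μl beads) immobilised overnight with 2 mg/ml ovalbumin. Prey bound in B-buffer with 2 mg/ml BSA, washed without BSA, eluted in 2× SDS loading buffer. Two independent replicates.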
# TNPO1 (His-TNPO1) = test: SDD-AGE oligomer formation, TNPO1; assay type: biochemical; details: 10-fold molar excess: 2 μM importin, 20 μM TMR-DPR, pH 7.5, 200 mM NaCl, 1 h RT
# [1] = tested on: TDP-43 (TDP-43-Tev-MBP/MBP-Tev-TDP-43-GFP); test: TDP-43 condensate formation with DPRs, microscopy; assay type: biochemical; details: TMR-labeled DPR, equimolar (1x) or two-fold (2x), 2 μM TDP-43/TDP-43-GFP, Tev cleavage, 200 mM NaCl, pH 7.5
# In short: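 Size-exclusion-purified TDP-43-MBP-His (2 μM) was mixed with substoichiometric MBP-TDP-43-GFP-His (1:4–1:5). Condensates were imaged by laser scanning confocal microscopy.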
# Impα3 (His-Impα3) = test: SDD-AGE oligomer formation, Impα3; assay type: biochemical, rat; details: 10-fold molar excess: 2 μM importin, 20 μM TMR-DPR, pH 7.5, 200 mM NaCl, 1 h RT
# Impα3 = test: Pull-down from HeLa cytosol, Impα3; assay type: binding; details: biotinylated peptide, western blot
# In short: as §1
# [2] = tested on: Impβ (His-S-Impβ, in the absence of Impα); test: Sedimentation assay, Impβ alone; assay type: biochemical
# In short: (§2)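 Protein was 1 µM purified NTR alone, or 500 nM Impα with 500 nM Impβ. Samples were centrifuged 15 min at 21,000 g, 4°C. Equal volumes of supernatant and pellet were analysed by SDS-PAGE with Sypro-Ruby stain or western blot.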
# CRM1 = test: Sedimentation assay, CRM1; assay type: biochemical
# In short: as §2
# Impb = details: FRET sensors and bead Halo assays; ref Hayes et al., 2019; cited from earlier work
# Impβ = test: Pull-down from HeLa cytosol, Impβ; assay type: binding; details: biotinylated peptide, western blot
# In short: as §1
# [3] = tested on: shuttling reporter (NLS and nuclear export signal); details: HeLa cells incubated with peptides; ref Shi et al., 2017; cited from earlier work
# GAPDH in HeLa cytosol = test: Sedimentation assay from HeLa cytosol, GAPDH; assay type: biochemical; details: highest GR/PR concentrations
# TDP-43 condensates = test: Suppression of phase separation of TDP-43 alone by NTRs; assay type: biochemical; details: equimolar NTR, 5 μM TDP-43, Tev cleavage
# In short: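 TDP-43-MBP-His (Ni-NTA then amylose purified) and TNPO1 were buffer-exchanged into 20 mM HEPES-NaOH pH 7.4, 150 mM NaCl, 1 mM DTT. TDP-43 at 5 μM, with or without 5 μM TNPO1, was started with 1 μg/ml Tev protease. Absorbance at 395 nm was read over 16 h and normalised to TDP-43 + Tev alone.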
# TDP-43 [4] = test: TDP-43 turbidity assay; assay type: biochemical; details: n = 3
# In short: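 TDP-43-MBP-His (Ni-NTA then amylose purified) and TNPO1 were buffer-exchanged into 20 mM HEPES-NaOH pH 7.4, 150 mM NaCl, 1 mM DTT. TDP-43 at 5 µM final was combined with 2 µM DPR peptide (PBS control), 5 µM TNPO1, or both. Phase separation was started with 1 µg/ml Tev protease, and absorbance at 395 nm was followed over 16 h. Values were normalized to TDP-43 plus Tev alone.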
# [5] = tested on: GR- or PR-induced TDP-43 condensates; test: Suppression of GR- or PR-induced TDP-43 condensates by NTRs; assay type: biochemical; details: equimolar NTR; TMR-GR25 or TMR-PR25; Tev cleavage
# In short: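 SEC-purified TDP-43-MBP-His (2 μM) was mixed with MBP-TDP-43-GFP-His at 1:4–1:5, together with equimolar TMR-labelled DPR, with or without NTRs. Mixing preceded cleavage with 100 μg/ml His-Tev in 50 mM Tris pH 7.5, 200 mM NaCl, 2 mM DTT. Condensates were imaged by laser scanning confocal microscopy.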
# TDP-43 [6] = test: Sedimentation of TDP-43 with GST-GR25 and NTRs; assay type: biochemical; details: GST-GR25, NTR added prior to Tev cleavage; three independent experiments
# In short: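 1 µM TDP-43-MBP-His was Tev-cleaved (20 µg/ml His-Tev, 60 min, 30°C) with or without equimolar GST-tagged DPR and/or NTRs, then spun 15 min at 21,000 g, 4°C. Equal supernatant and pellet volumes were analysed by SDS-PAGE with Sypro-Ruby or western blot. Percentage of soluble cleaved TDP-43 is the mean ± SEM of three experiments, compared by one-way ANOVA with Dunnett's test.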
# TDP-43 in HeLa cytosol = test: Suppression by NTRs of GR-induced precipitation of cytosolic TDP-43; assay type: biochemical; details: equimolar NTR, three independent experiments
# In short: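 Cytosol came from digitonin-permeabilised HeLa cells, cleared at 21,000 g. TMR-DPRs were added and the mix held 15 min at 4°C, then spun at 21,000 g for 15 min. Equal volumes of pellet and supernatant were analysed by western blot.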
# GST-GR25 / TDP-43 = test: Sedimentation of GST-GR25 with TDP-43 and NTRs; assay type: biochemical; details: equimolar NTR; three independent experiments
# In short: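 1 µM TDP-43-MBP-His was Tev-cleaved (20 µg/ml His-Tev, 60 min, 30°C) with or without equimolar GST-tagged DPR and/or NTRs. Samples were centrifuged 15 min at 21,000 g, 4°C. Equal volumes of supernatant and pellet were analysed by anti-GST western blot.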
# [7] = 10-fold molar excess of TMR-labeled DPR, n = 3
# [8] = extremely high concentrations (up to 40x)
molecule,measurement,setting,value
poly-PR: arginine-rich dipeptide repeat protein species; in the experiments mostly PR25,binding in pull-down,Imp7,bound equally to both poly-GR and poly-PR
same,oligomer formation of TNPO1 (SDS-resistant),TNPO1 (His-TNPO1),SDS-resis-tant oligomers
same,TDP-43 condensate formation,[1],formation of condensates
same,oligomer formation of Impα3 (SDS-resistant),Impα3 (His-Impα3),SDS-resis-tant oligomers
same,binding in pull-down,Impα3,bound equally to both poly-GR and poly-PR
same,solubility of Impβ,[2]; [7],remained mainly soluble
same,"precipitation of Impβ, titration",[2]; [8],only partial or no precipitation
same,solubility of CRM1,CRM1; [7],remained mainly soluble
same,"precipitation of CRM1, titration",CRM1; [8],only partial or no precipitation
same,direct binding to Impb in vitro,Impb,direct binding
same,binding in pull-down,Impβ,bound equally to both poly-GR and poly-PR
same,import of shuttling reporter,[3],reduced import
same,precipitation of GAPDH from HeLa cytosol,GAPDH in HeLa cytosol,not precipitated
"TNPO1: nuclear import receptor, recombinant (protein, left off: His6, N-terminal, kept) MVWDRQTKMEYEWKPDEQGLQQILQLLKESQSPDTTIQRTVQQKLEQLNQYPDFNNYLIFVLTKLKSEDEPTRSLSGLILKNNVKAHFQNFPNGVTDFIKSECLNNIGDSSPLIRATVGILITTIASKGELQNWPDLLPKLCSLLDSEDYNTCEGAFGALQKICEDSAEILDSDVLDRPLNIMIPKFLQFFKHSSPKIRSHAVACVNQFIISRTQALMLHIDSFIENLFALAGDEEPEVRKNVCRALVMLLEVRMDRLLPHMHNIVEYMLQRTQDQDENVALEACEFWLTLAEQPICKDVLVRHLPKLIPVLVNGMKYSDIDIILLKGDVEEDETIPDSEQDIRPRFHRSRTVAQQHDEDGIEEEDDDDDEIDDDDTISDWNLRKCSAAALDVLANVYRDELLPHILPLLKELLFHHEWVVKESGILVLGAIAEGCMQGMIPYLPELIPHLIQCLSDKKALVRSITCWTLSRYAHWVVSQPPDTYLKPLMTELLKRILDSNKRVQEAACSAFATLEEEACTELVPYLAYILDTLVFAFSKYQHKNLLILYDAIGTLADSVGHHLNKPEYIQMLMPPLIQKWNMLKDEDKDLFPLLECLSSVATALQSGFLPYCEPVYQRCVNLVQKTLAQAMLNNAQPDQYEAPDKDFMIVALDLLSGLAEGLGGNIEQLVARSNILTLMYQCMQDKMPEVRQSSFALLGDLTKACFQHVKPCIADFMPILGTNLNPEFISVCNNATWAIGEISIQMGIEMQPYIPMVLHQLVEIINRPNTPKTLLENTAITIGRLGYVCPQEVAPMLQQFIRPWCTSLRNIRDNEEKDSAFRGICTMISVNPSGVIQDFIFFCDAVASWINPKDDLRDMFCKILHGFKNQVGDENWRRFSDQFPLPLKERLAAFYGV",suppression of phase separation of TDP-43 alone,TDP-43 condensates,unable to abolish condensate formation of TDP-43
same,effect on GR-mediated promotion of TDP-43 turbidity,"TDP-43 [4]; 5 μM TNPO1, 2 μM GR20, 5 μM TDP-43, 395 nm, 16 h",effectively suppressed
same,effect on TDP-43 turbidity increase in absence of GR,"TDP-43 [4]; 5 μM TNPO1, 5 μM TDP-43, Tev cleavage, 395 nm",did not affect
same,suppression of GR- or PR-induced TDP-43 condensates,[5],suppress the GR- or PR-induced formation of TDP-43 condensates
same,reversal of poly-GR-enhanced sedimentation of TDP-43,TDP-43 [6],efficiently reverted
same,suppression of GR-induced precipitation of cytosolic TDP-43,TDP-43 in HeLa cytosol,efficiently suppressed GR-induced precipitation of cytosolic TDP-43
same,rescue of GST-GR25 solubility in presence of TDP-43,GST-GR25 / TDP-43,completely rescued
